Measurements published in ChEMBL document CHEMBL3612047, “Synthesis, antiproliferative activity and possible mechanism of action of novel 2-acetamidobenzamides bearing the 2-phenoxy functionality” (Bioorg Med Chem, 2015).
Calls of active or inactive are those of the source. The calls are words filed in the database; no cut-off is given here.

Assays:
NCI-H460 = experiment: Growth inhibition of human NCI-H460 cells by NCI standard protocol based method; type: functional
In short: (§1)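 NCI full 60-cell-line panel, 5-dose assay to the NCI standard protocol. GI₅₀ is the molar concentration inhibiting 50% net cell growth. Mean graph midpoint is averaged over all lines; where the effect is not reached, the highest tested concentration is used.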

NCI-H226 = experiment: Growth inhibition of human NCI-H226 cells by NCI standard protocol based method; type: functional; in short: as §1
K562 [1] = experiment: Growth inhibition of human K562 cells incubated for 24 hrs by trypan blue dye exclusion assay; type: functional, cell-based; conditions: K562, 24 h
In short: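 K562 cells, about 2 × 10⁵ cells/mL, precultured 24 h, then exposed 24 h to a range of compound concentrations. Viable cells counted by hemocytometer with trypan blue exclusion to derive IC₅₀.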

SNB-19 = experiment: Growth inhibition of human SNB19 cells by NCI standard protocol based method; type: functional
In short: (§2)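 NCI 60-cell-line screen, standard NCI protocol. Single high dose of 10⁻⁵ M first, then a 5-dose assay across the full panel. Reported as GI₅₀, TGI and LC₅₀, the molar concentrations giving 50% net growth inhibition, total growth inhibition and 50% net cell death. Where an effect was not reached, the highest tested concentration was used.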

A498 = experiment: Growth inhibition of human A498 cells by NCI standard protocol based method; type: functional; in short: as §1
M14 = experiment: Growth inhibition of human M14 cells by NCI standard protocol based method; type: functional; in short: as §1
Tubulin (Homo sapiens) = Tubulin (Homo sapiens) (UniProt P68371+Q9H4B7+P0DPH7+P68366+Q13509+Q71U36+P04350+Q3ZCM7+P07437+P68363+Q9BQE3+Q6PEY2+Q13885+Q9BVA1+Q9BUF5); experiment: Inhibition of tubulin (unknown origin) assembly; type: protein-complex assay
HCT-116 = experiment: Growth inhibition of human HCT116 cells by NCI standard protocol based method; type: functional; in short: as §1
NCI-H322M = experiment: Growth inhibition of human NCI-H322M cells by NCI standard protocol based method; type: functional; in short: as §1
NCI/ADR-RES = experiment: Growth inhibition of human NCI/ADR-RES cells by NCI standard protocol based method; type: functional; in short: as §1
NCI-H23 = experiment: Growth inhibition of human NCI-H23 cells by NCI standard protocol based method; type: functional; in short: as §1
[2] = Cytotoxicity against human HuDe cells incubated for 72 hrs by MTT assay; type: cell-based
In short: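 HuDe primary culture from human epidermis, seeded at 2 × 10⁴ cells/mL. Test drugs at different concentrations, or 0.1% DMSO, added 24 h after seeding, with 72 h exposure. MTT (5 mg/mL in PBS) then applied for 3 h at 37 °C. Formazan solubilized with isopropanol/triton X-100/HCl and read at 570 nm with 690 nm blank.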

K562 [3] = experiment: Selectivity index, ratio of IC50 for human HuDe cells to IC50 human K562 cells
In short: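 Index taken as the ratio of HuDe to K562 IC₅₀. For K562: about 2 × 10⁵ cells/mL, compounds added at graded concentrations, viable count by trypan blue exclusion with a hemocytometer after 24 h. For HuDe primary epidermal cells: 2 × 10⁴ cells/mL, drugs or 0.1% DMSO added 24 h after seeding, MTT read at 570 nm (690 nm blank) after 72 h.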

[4] = Growth inhibition of human RXF393 cells by NCI standard protocol based method; type: functional; conditions: RXF 393; in short: as §1
SK-MEL-2 = experiment: Growth inhibition of human SK-MEL-2 cells by NCI standard protocol based method; type: functional; in short: as §1
[5] = Growth inhibition of human SF539 cells by NCI standard protocol based method; type: functional; conditions: SF-539; in short: as §1
NCI-H522 = experiment: Growth inhibition of human NCI-H522 cells by NCI standard protocol based method; type: functional; in short: as §1
MDA-MB-435 = experiment: Growth inhibition of human MDA-MB-435 cells by NCI standard protocol based method; type: functional; in short: as §1
[6] = Growth inhibition of human NCI60 cells assessed as cell growth level at 10 uM by NCI standard protocol based method; type: functional; design: scale not given: the % may be the effect or the level left
In short: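 NCI 60-cell-line screen (leukemia, lung, colon, melanoma, renal, ovarian, brain, breast, prostate) run to the NCI standard protocol. Single high dose of 10⁻⁵ M, read as growth percent. Mean graph midpoint is the arithmetic mean over all lines tested.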

SN12C = experiment: Growth inhibition of human SN12C cells by NCI standard protocol based method; type: functional; in short: as §2
ACHN = experiment: Growth inhibition of human ACHN cells by NCI standard protocol based method; type: functional; in short: as §1
T47D = experiment: Growth inhibition of human T47D cells by NCI standard protocol based method; type: functional; in short: as §2
HCT-15 = experiment: Growth inhibition of human HCT15 cells by NCI standard protocol based method; type: functional; in short: as §1
[7] = Growth inhibition of human SF295 cells by NCI standard protocol based method; type: functional; conditions: SF-295; in short: as §1
SK-MEL-5 = experiment: Growth inhibition of human SK-MEL-5 cells by NCI standard protocol based method; type: functional; in short: as §1
OVCAR-5 = experiment: Growth inhibition of human OVCAR5 cells by NCI standard protocol based method; type: functional; in short: as §1
SNB-75 = experiment: Growth inhibition of human SNB75 cells by NCI standard protocol based method; type: functional; in short: as §2
SW-620 = experiment: Growth inhibition of human SW620 cells by NCI standard protocol based method; type: functional; in short: as §2
U-251 = experiment: Growth inhibition of human U251 cells by NCI standard protocol based method; type: functional; in short: as §2
SK-OV-3 = experiment: Growth inhibition of human SKOV3 cells by NCI standard protocol based method; type: functional; in short: as §2
MDA-MB-231 = experiment: Growth inhibition of human MDA-MB-231 cells by NCI standard protocol based method; type: functional; in short: as §1
PC-3 = experiment: Growth inhibition of human PC3 cells by NCI standard protocol based method; type: functional; in short: as §1
[8] = Growth inhibition of human MOLT4 cells by NCI standard protocol based method; type: functional; conditions: MOLT-4; in short: as §1
KM12 = experiment: Growth inhibition of human KM12 cells by NCI standard protocol based method; type: functional; in short: as §1
MCF7 = experiment: Growth inhibition of human MCF7 cells by NCI standard protocol based method; type: functional; in short: as §1
OVCAR-3 = experiment: Growth inhibition of human OVCAR3 cells by NCI standard protocol based method; type: functional; in short: as §1
A549 = experiment: Growth inhibition of human A549/ATCC cells by NCI standard protocol based method; type: functional; in short: as §1
SK-MEL-28 = experiment: Growth inhibition of human SK-MEL-28 cells by NCI standard protocol based method; type: functional; in short: as §1
K562 [9] = experiment: Growth inhibition of human K562 cells at 10 uM incubated for 24 hrs by trypan blue dye exclusion assay; type: functional; conditions: K562, 24 h, read-out: GI
In short: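 K562 cells in medium with 5% FBS at 37 °C, 5% CO₂. About 2 × 10⁵ cells/mL cultured 24 h, then compound added at 10 μM. After 24 h exposure, cells counted by hemocytometer and viability scored by trypan blue exclusion, reported as percent growth inhibition.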

[10] = Growth inhibition of human Hs578T cells by NCI standard protocol based method; type: functional; conditions: Hs-578T; in short: as §1
[11] = Growth inhibition of human COLO205 cells by NCI standard protocol based method; type: functional; conditions: COLO 205; in short: as §1

SMILES: NC(=O)c1cc(I)ccc1NC(=O)COc1ccccc1
- GI50 (NCI-H460): 425 nM
- GI50 (NCI-H226): 4.94 µM
- IC50 (K562 [1]): 160 nM
- GI50 (SNB-19): 913 nM
- GI50 (A498): 1020 nM
- GI50 (M14): 389 nM
- inhibition (Tubulin (Homo sapiens)): inactive
- GI50 (HCT-116): 517 nM
- GI50 (NCI-H322M): 705 nM
- GI50 (NCI/ADR-RES): 344 nM
- GI50 (NCI-H23): 657 nM
- IC50 [2]: 318 µM
- Ratio IC50 (K562 [3]): 1987.5
- GI50 [4]: 413 nM
- GI50 (SK-MEL-2): 463 nM
- GI50 [5]: 249 nM
- GI50 (NCI-H522): 630 nM
- GI50 (MDA-MB-435): 101 nM
- Activity [6]: 24.31%
- GI50 (SN12C): 945 nM
- GI50 (ACHN): 1320 nM
- GI50 (T47D): 556 nM
- GI50 (HCT-15): 253 nM
- GI50 [7]: 223 nM
- GI50 (SK-MEL-5): 533 nM
- GI50 (OVCAR-5): 1.68 µM
- GI50 (SNB-75): 215 nM
- GI50 (SW-620): 454 nM
- GI50 (U-251): 396 nM
- GI50 (SK-OV-3): 3.17 µM
- GI50 (MDA-MB-231): 1280 nM
- GI50 (PC-3): 428 nM
- GI50 [8]: 1100 nM
- GI50 (KM12): 308 nM
- GI50 (MCF7): 230 nM
- GI50 (OVCAR-3): 321 nM
- GI50 (A549): 732 nM
- GI50 (SK-MEL-28): 1790 nM
- inhibition of growth at 10 µM (K562 [9]): 73%
- GI50 [10]: 630 nM
- GI50 [11]: 353 nM

SMILES: COc1ccc(NC(=O)COc2ccccc2)c(C(N)=O)c1
- GI50 (NCI-H460): 484 nM
- GI50 (NCI-H226): 21.5 µM
- IC50 (K562 [1]): 1100 nM
- GI50 (SNB-19): 3200 nM
- GI50 (A498): 304 nM
- GI50 (M14): 514 nM
- inhibition (Tubulin (Homo sapiens)): inactive
- GI50 (HCT-116): 518 nM
- GI50 (NCI-H322M): 2100 nM
- GI50 (NCI/ADR-RES): 418 nM
- GI50 (NCI-H23): 1380 nM
- IC50 [2]: 942 µM
- Ratio IC50 (K562 [3]): 856.28
- GI50 [4]: 1400 nM
- GI50 (SK-MEL-2): 611 nM
- GI50 [5]: 441 nM
- GI50 (NCI-H522): 1190 nM
- GI50 (MDA-MB-435): 121 nM
- Activity [6]: 25.81%
- GI50 (SN12C): 3090 nM
- GI50 (ACHN): 2250 nM
- GI50 (HCT-15): 432 nM
- GI50 [7]: 650 nM
- GI50 (SK-MEL-5): 1680 nM
- GI50 (OVCAR-5): 5.4 µM
- GI50 (SNB-75): 245 nM
- GI50 (SW-620): 448 nM
- GI50 (U-251): 664 nM
- GI50 (SK-OV-3): 2.99 µM
- GI50 (MDA-MB-231): 2030 nM
- GI50 (PC-3): 464 nM
- GI50 [8]: 2000 nM
- GI50 (KM12): 388 nM
- GI50 (MCF7): 497 nM
- GI50 (OVCAR-3): 375 nM
- GI50 (A549): 908 nM
- GI50 (SK-MEL-28): 502 nM
- inhibition of growth at 10 µM (K562 [9]): 85.3%
- GI50 [10]: 592 nM
- GI50 [11]: 487 nM
